Experimental data reported in ChEMBL document CHEMBL3875213, “Quinolines: Microwave-assisted synthesis and their antifungal, anticancer and radical scavenger properties” (Bioorg Med Chem, 2017).
Converted amounts (≈) assume the structure as drawn. The source made the active and inactive calls. The calls are words filed in the database; no cut-off is given here.

Legend:
[1] = Ratio of antifungal activity against Candida albicans ATCC 10231 to antifungal activity against Cryptococcus neoformans ATCC 32264; assay type: functional
Candida albicans [2] = assay: Growth inhibition of Candida albicans ATCC 10231 at 3.9 ug/ml incubated for 48 hrs under dark condition by broth microdilution assay relative to amphotericin B; assay type: functional; details: ATCC 10231, 48 h, read-out: GI
Summary of the method: (§1)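 Yeast broth microdilution (CLSI M27-A3), RPMI-1640, inoculum 1-5 x 10^3 CFU/mL, DMSO ≤1%, 48 h at 30 °C in a moist, dark chamber. […]. Triplicate; amphotericin B as positive control.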

Candida albicans [3] = assay: Growth inhibition of Candida albicans ATCC 10231 at 7.81 ug/ml incubated for 48 hrs under dark condition by broth microdilution assay relative to amphotericin B; assay type: functional; details: ATCC 10231, 48 h, read-out: GI; summary of the method: as §1
Candida albicans [4] = assay: Growth inhibition of Candida albicans ATCC 10231 at 15.62 ug/ml incubated for 48 hrs under dark condition by broth microdilution assay relative to amphotericin B; assay type: functional; details: ATCC 10231, 48 h, read-out: GI; summary of the method: as §1
Candida albicans [5] = assay: Growth inhibition of Candida albicans ATCC 10231 at 31.25 ug/ml incubated for 48 hrs under dark condition by broth microdilution assay relative to amphotericin B; assay type: functional; details: ATCC 10231, 48 h, read-out: GI; summary of the method: as §1
Candida albicans [6] = assay: Growth inhibition of Candida albicans ATCC 10231 at 62.5 ug/ml incubated for 48 hrs under dark condition by broth microdilution assay relative to amphotericin B; assay type: functional; details: ATCC 10231, 48 h, read-out: GI; summary of the method: as §1
Candida albicans [7] = assay: Growth inhibition of Candida albicans ATCC 10231 at 125 ug/ml incubated for 48 hrs under dark condition by broth microdilution assay relative to amphotericin B; assay type: functional; details: ATCC 10231, 48 h, read-out: GI; summary of the method: as §1
Candida albicans [8] = assay: Growth inhibition of Candida albicans ATCC 10231 at 250 ug/ml incubated for 48 hrs under dark condition by broth microdilution assay relative to amphotericin B; assay type: functional; details: ATCC 10231, 48 h, read-out: GI; summary of the method: as §1
Candida albicans [9] = assay: Antifungal activity against Candida albicans ATCC 10231 incubated for 48 hrs under dark condition by broth microdilution assay; assay type: functional; details: ATCC 10231, 48 h
Summary of the method: (§2)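 Broth microdilution per CLSI M27-A3 in RPMI-1640. Inocula adjusted to 1-5 x 10^3 CFU/mL. Stocks in DMSO (≤1%), final 3.9-250.0 µg/mL. Incubated 48 h at 30 °C in a moist, dark chamber, read at OD 405. % inhibition computed from growth and sterility control wells, run in triplicate. MIC80/MIC50 taken from four-parameter logistic concentration-response curves; amphotericin B as positive control.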

[10] = Antifungal activity against Cryptococcus neoformans ATCC 32264 incubated for 48 hrs under dark condition by broth microdilution assay; assay type: functional; summary of the method: as §2
[11] = Antiproliferative activity against human TOV21G harboring wild type TP53 cells after 24 hrs by MTT assay; assay type: functional, cell-based
Summary of the method: (§3)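 Cells grown in medium with 10% foetal bovine serum and 1% L-glutamine at 37 °C, 5% CO2, seeded at 1 x 10^5 cells/well. Exposed to compound at 1.0-1,000 µg/mL for 24 h. MTT added, absorbance read at 540 nm 3 h later. IC50 obtained by non-linear regression of viability data.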

[12] = Antiproliferative activity against human CCD-19Lu cells after 24 hrs by MTT assay; assay type: cell-based; summary of the method: as §3
[13] = Antiproliferative activity against human NCI-H226 cells harboring TP53 mutant after 24 hrs by MTT assay; assay type: functional, cell-based; details: NCI-H226, 24 h; summary of the method: as §3
[14] = Antiproliferative activity against human Hep2C cells after 24 hrs by MTT assay; assay type: functional, cell-based; summary of the method: as §3
[15] = Selectivity index, ratio of IC50 for human CCD-19Lu cells to IC50 for human TOV21G cells; assay type: functional
Summary of the method: (§4)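 Selectivity index equals IC50 in non-tumour CCD 19-Lu lung fibroblasts divided by IC50 in the tumour line. Both IC50s come from the 24 h MTT assay (read at 540 nm) over 1.0-1,000 µg/mL.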

NCI-H226 = assay: Selectivity index, ratio of IC50 for human CCD-19Lu cells to IC50 for human NCI-H226 cells; assay type: functional; summary of the method: as §4
[16] = Selectivity index, ratio of IC50 for human CCD-19Lu cells to IC50 for human Hep2C cells; assay type: functional; summary of the method: as §4
[17] = Antioxidant activity assessed as DPPH radical scavenging activity at 160 uM incubated for 30 mins under dark condition; assay type: functional
Summary of the method: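 Compound at 160 µM incubated with 100 µM DPPH in ethanolic medium, stirred in the dark for 30 min, read at 517 nm. Resveratrol as positive control. Three independent experiments, each in triplicate.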

[18] = Antioxidant activity assessed as DPPH radical scavenging activity incubated for 30 mins under dark condition; assay type: functional
Summary of the method: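 DPPH (100 µM) in ethanolic medium, stirred 30 min in the dark, absorbance at 517 nm. Compound varied from 0 to 160 µg/mL to find the concentration scavenging 50% of radicals. Three independent experiments, each in triplicate.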

[19] = Antioxidant activity assessed as fluorescent light-induced superoxide anion scavenging activity at 160 uM incubated for 10 mins by nitroblue tetrazolium dye based assay; assay type: functional
Summary of the method: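 Superoxide generated photochemically in 50 mM phosphate buffer pH 7.8 with 13 mM L-methionine, 75 µM nitroblue tetrazolium, 100 µM EDTA and 2 µM riboflavin. Compound at 160 µM. 10 min at 25 °C under fluorescent light; dark controls. Read at 575 nm. Resveratrol as positive control; three independent experiments in triplicate.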

[20] = Antioxidant activity assessed as fluorescent light-induced superoxide anion scavenging activity incubated for 10 mins by nitroblue tetrazolium dye based assay; assay type: functional
Summary of the method: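 Riboflavin/light superoxide system: 50 mM phosphate pH 7.8, 13 mM L-methionine, 75 µM NBT, 100 µM EDTA, 2 µM riboflavin, compound 0-200 µg/mL. Fluorescent light for 10 min at 25 °C, dark controls, scavenging measured at 575 nm. Resveratrol as reference.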

[21] = Potency index, ratio of resveratrol SC50 to compound SC50 for fluorescent light-induced superoxide anion scavenging activity

Row | MIC50 (Candida albicans [9]) [µg/mL] | MIC80 (Candida albicans [9]) [µg/mL] | MIC50 [10] [µg/mL] | MIC80 [10] [µg/mL] | SMILES | inhibition of growth at 3.9 µg/mL (Candida albicans [2]) [%] | inhibition of growth at 7.81 µg/mL (Candida albicans [3]) [%] | inhibition of growth at 15.62 µg/mL (Candida albicans [4]) [%] | inhibition of growth at 31.25 µg/mL (Candida albicans [5]) [%] | inhibition of growth at 62.5 µg/mL (Candida albicans [6]) [%] | inhibition of growth at 125 µg/mL (Candida albicans [7]) [%] | inhibition of growth at 250 µg/mL (Candida albicans [8]) [%] | IC50 [14] [µM] | Activity [17] [%] | SC50 [18] [µM] | Activity [19] | SC50 [20] [µM] | also measured
1 | 125 (≈ 347 µM) | > 250 | 31.2 (≈ 86.6 µM) | > 250 | Brc1ccc2nc(-c3ccccc3)cc(-c3ccccc3)c2c1 | 1.16 | 2.57 | 7.33 | 10.1 | 17.2 | 30.7 | 55.9 | 128 | 45 to 55 | > 250 | < 10% | > 250 | Ratio [1]: 4; IC50 [11]: 531 µM; IC50 [12]: 669 µM; IC50 [13]: 43.4 µM; Ratio IC50 [15]: 1; Ratio IC50 (NCI-H226): 15; Ratio IC50 [16]: 5
2 | > 250 | > 250 | 15.6 (≈ 41.7 µM) | > 250 | Cc1ccc(-c2cc(-c3ccccc3)c3cc(Br)ccc3n2)cc1 | 0 | 0 | 3.04 | 2.64 | 5.87 | 11.1 | 31.5 | 175 | 45 to 55 | 197 | Active | 104 | Ratio [21]: 2
